# According to PubChem BioAssay:
# Active and inactive are the calls of the source.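 Rule for the calls, unless noted: active = viability at or under a set limit in both replicates, limit being median viability minus 3 SD (cut at about 48% in these data, passing the limit was not always enough); inconclusive = at or under the limit in just one replicate; inactive = at or above the limit in both replicates.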
# How the values were obtained:
# [1] = reducers of endogenous Her2 protein level, primary screen, SKBR3 breast tumor cells, AlphaScreen, ATP viability (AID 461;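 active = Her2 level under about 52% in both replicate screens, with viability over 70% of control, limit read from the data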;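 for Her2 level: lower value means less Her2 protein in the cells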;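 for viability: percent of carrier control wells set as 100% viability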); conditions: 18-24 h, measured here: SKBR3 viability, ATP luminescence, at 10 µM
# [2] = molecular target: Receptor tyrosine-protein kinase erbB-2 (Homo sapiens) (UniProt P04626); assay: as above; conditions: 18-24 h, at 10 µM, stronger effect = lower value
# Receptor tyrosine-protein kinase erbB-2 (Homo sapiens), sequence (P04626 whole entry, looked up): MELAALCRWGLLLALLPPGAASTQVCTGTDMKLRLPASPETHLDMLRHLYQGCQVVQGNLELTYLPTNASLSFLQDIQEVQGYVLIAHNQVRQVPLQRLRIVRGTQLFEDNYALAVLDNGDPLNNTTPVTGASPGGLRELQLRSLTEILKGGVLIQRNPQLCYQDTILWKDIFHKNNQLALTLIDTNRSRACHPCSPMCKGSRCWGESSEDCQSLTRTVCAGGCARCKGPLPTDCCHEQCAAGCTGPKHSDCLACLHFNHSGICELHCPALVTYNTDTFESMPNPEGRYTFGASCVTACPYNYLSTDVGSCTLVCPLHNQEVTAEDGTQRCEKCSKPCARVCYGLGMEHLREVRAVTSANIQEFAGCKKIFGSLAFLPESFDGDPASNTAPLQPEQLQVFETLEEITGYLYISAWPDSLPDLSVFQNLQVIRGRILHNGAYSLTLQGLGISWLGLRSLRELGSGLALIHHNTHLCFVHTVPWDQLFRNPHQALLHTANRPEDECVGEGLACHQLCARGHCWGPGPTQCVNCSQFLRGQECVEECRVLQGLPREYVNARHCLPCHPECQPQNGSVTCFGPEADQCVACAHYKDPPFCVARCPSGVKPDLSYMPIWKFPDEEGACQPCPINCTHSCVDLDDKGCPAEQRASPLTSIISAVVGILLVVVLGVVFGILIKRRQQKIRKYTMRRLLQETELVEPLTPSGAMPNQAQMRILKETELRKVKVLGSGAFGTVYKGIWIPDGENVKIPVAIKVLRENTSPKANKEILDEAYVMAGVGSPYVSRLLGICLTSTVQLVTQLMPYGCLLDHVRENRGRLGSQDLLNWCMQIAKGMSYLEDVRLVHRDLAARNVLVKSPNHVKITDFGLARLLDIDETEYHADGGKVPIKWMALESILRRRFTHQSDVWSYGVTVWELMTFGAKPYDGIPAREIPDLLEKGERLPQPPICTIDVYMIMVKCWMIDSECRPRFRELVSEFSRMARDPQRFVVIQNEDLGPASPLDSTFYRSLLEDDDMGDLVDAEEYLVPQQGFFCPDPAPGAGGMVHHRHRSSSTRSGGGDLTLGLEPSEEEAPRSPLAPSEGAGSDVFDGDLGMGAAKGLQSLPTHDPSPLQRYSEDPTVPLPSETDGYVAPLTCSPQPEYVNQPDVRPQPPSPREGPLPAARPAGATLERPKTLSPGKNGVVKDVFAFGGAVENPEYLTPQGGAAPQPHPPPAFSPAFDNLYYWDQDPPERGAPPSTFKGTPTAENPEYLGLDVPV
# [3] = SK-BR-3 cell growth inhibitors, pilot screen, 24 h, human (AID 572;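 active = viability at or below 10% of carrier control in both of two separate runs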;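 note: compound exposure lasted between 18 and 24 h rather than exactly 24 h; 100% = carrier-treated control wells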); conditions: SK-BR-3 viability, CellTiter-Glo luminescence, at 10 µM, stronger effect = lower value
# [4] = HUVEC growth inhibition – cell-based, human, primary screen (AID 575;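 active = viability at or below 30% in both replicate assays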;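 note: 100% = median of untreated cell wells with 0.1% DMSO on each plate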); conditions: HUVEC proliferation, CellTiter-Glo luminescence, 72 h; at 10 µM; stronger effect = lower value
# Method in brief: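 System: primary human umbilical vein endothelial cells; Quantity: 1250 endothelial cells in each well; Buffer or medium: supplemented EBM, 2% fetal bovine serum; Doses: one dose, 10 µM final, 0.1% DMSO; Incubation: 72 h compound incubation; Technique: ATP-based CellTiter-Glo luminescent read; Evaluation: percent of median DMSO-control luminescence; Controls: vehicle and MePR control wells.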
# [5] = growth inhibitors of H69AR lung tumor, primary screen, human, duplicate replicates (AID 580); conditions: H69AR lung tumor cells viability, ATP luminescence, 72 h; at 10 µM; stronger effect = lower value;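 note: 100% = mean luminescence of untreated wells and 0% = no signal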
# [6] = reversal of MRP1-mediated doxorubicin resistance, pilot screen, H69AR cells, doxorubicin co-treatment (AID 601;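 active = viability loss from added drug above about 55%, and viability with drug at most 40%, in both replicates, limit read from the data, passing the limit was not always enough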); conditions: CellTiter-Glo, 72 h, at 10 µM; for differential viability (reversal): stronger effect = higher value
# [7] = 384-well plate pilot, post-Golgi transport modulator project, inhibition of yeast transport mutant growth (AID 636; in the data active = inhibition above about 31%); conditions: absorbance 615 nm, about 18 h, stronger effect = higher value
# [8] = growth suppression of yeast trafficking mutant, preliminary HTS, modulators of trafficking downstream of Golgi apparatus project, 1536-format plate, OD 615 nm (AID 637; in the data active = inhibition above about 30%); conditions: yeast transport mutant growth, absorbance 615 nm, 18 h; stronger effect = higher value
# [9] = H69AR cells + 2 uM doxorubicin, measured here: viability with 2 uM doxorubicin, stronger effect = lower value
# [10] = H69AR cells, compound alone cytotoxicity
SMILES,viability [1] [%],Her2 level [2],viability [3],viability [4],viability [5],differential viability (reversal) ([6]; H69AR cells + 2 uM doxorubicin),"viability [6, 9] [%]","viability [6, 10] [%]",inhibition [7],inhibition [8]
COc1ccc2cc(CN(CCO)C(=O)c3ccccc3F)c(=O)[nH]c2c1,106,126% (inactive),106% (inactive),96.9% (inactive),95.3% (inactive),8.58% (inactive),86.7,95.3,2.86% (inactive),-8.33% (inactive)
CCOC(=O)N1CCN(C(=O)c2csc3c2CCCCC3)CC1,93.5,112% (inactive),93.5% (inactive),94.9% (inactive),90.8% (inactive),-1.73% (inactive),92.5,90.8,0.51% (inactive),-13.7% (inactive)
COc1nc(N2CCOCC2)nc(-n2cccc2)n1,94.5,86.5% (inactive),94.5% (inactive),90.6% (inactive),87.4% (inactive),13.8% (inactive),73.6,87.4,-4.08% (inactive),-5.09% (inactive)
O=S(=O)(NCCc1ccccc1F)c1cccc(S(=O)(=O)N2CCOCC2)c1,87,94.5% (inactive),87% (inactive),96.8% (inactive),97.5% (inactive),9.29% (inactive),88.2,97.5,-3.42% (inactive),3.77% (inactive)
Fc1ccc(Cn2nnc(-c3ccc(CN4CCOCC4)cc3)n2)cc1,88,122% (inactive),88% (inactive),108% (inactive),103% (inactive),6.81% (inactive),96.3,103,84.7% (active),43% (active)
C=CCn1c(SCC(=O)c2cc(C)n(C(C)COC)c2C)nc2sc(C)c(C)c2c1=O (stereo not given),97.5,77% (inactive),97.5% (inactive),68.2% (inactive),82.8% (inactive),60.8% (active),21.9,82.8,-8.77% (inactive),-4.6% (inactive)
COc1ccc(-c2noc(CCCC(=O)O)n2)cc1,130,91.5% (inactive),130% (inactive),97.1% (inactive),95% (inactive),5.04% (inactive),89.9,95,-6.4% (inactive),5.08% (inactive)
Cc1nc2c(=O)oc3ccccc3c2n1-c1ccccc1,117,100% (inactive),117% (inactive),107% (inactive),98.4% (inactive),13.4% (inactive),85.1,98.4,-6.93% (inactive),2.74% (inactive)
O=C(CSc1nnc(-c2cccnc2)o1)Nc1ccccn1,92.5,102% (inactive),92.5% (inactive),94% (inactive),94.4% (inactive),7.92% (inactive),86.5,94.4,0.68% (inactive),31.8% (active)
CCCCOC(=O)n1c(SCC(=O)N(CC)CC)nc2ccccc21,86,97.5% (inactive),86% (inactive),81.8% (inactive),91.4% (inactive),1.75% (inactive),89.6,91.4,-1.82% (inactive),-4.29% (inactive)
COc1cc2c(cc1OC)C(C)N(C(=O)c1cc3n(n1)C(C(F)(F)F)CC(c1ccco1)N3)CC2 (stereo not given),108,68.5% (inactive),108% (inactive),62% (inactive),75% (inactive),-14.3% (inactive),89.3,75,-6% (inactive),4.26% (inactive)
O=C(NCc1ccccn1)Nc1ccc2c(c1)OCO2,100,102% (inactive),100% (inactive),78.7% (inactive),92.4% (inactive),4.97% (inactive),87.4,92.4,-2.37% (inactive),-0.95% (inactive)
CCOc1ccccc1NC(=O)C1CCCN(C(=O)NCc2ccccc2)C1 (stereo not given),102,89.5% (inactive),102% (inactive),96.8% (inactive),100% (inactive),3.45% (inactive),96.6,100,-2.13% (inactive),4.26% (inactive)
CN(C)C(=O)N1CCC(C(=O)NC2CCCCCCC2)CC1,90,112% (inactive),90% (inactive),105% (inactive),92.9% (inactive),-1.97% (inactive),94.8,92.9,-3.21% (inactive),7% (inactive)
CCOC(=O)Cn1nnnc1C(C(C)C)N(Cc1cc2c(C)cc(C)cc2[nH]c1=O)C1CCCC1 (stereo not given),98,102% (inactive),98% (inactive),58.6% (inactive),88.5% (inactive),-1.4% (inactive),89.9,88.5,-5.41% (inactive),16.6% (inactive)
O=C(OCCCN1CCCC1)C1(c2ccccc2)CCCC1,82.5,117% (inactive),82.5% (inactive),121% (inactive),88.6% (inactive),6.39% (inactive),82.2,88.6,-2.84% (inactive),-13.3% (inactive)
